Hits are enriched below; roughly 1.2% of the tested compounds scored in any of these assays.
Rce1 inh – inhibitors of yeast Ras-converting enzyme | Q03530 | yeast membranes, quenched prenylated peptide cleavage fluorescence | calls only | 290,000 tested, 0.27% active | AID 2563;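 active means fall in fluorescence gain of 50% or more versus controls, with final raw signal at or below 3038400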;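 further: plate controls were neutral control wells for no effect and wells lacking membranes for full effect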
Target sequence (Q03530 whole entry, looked up): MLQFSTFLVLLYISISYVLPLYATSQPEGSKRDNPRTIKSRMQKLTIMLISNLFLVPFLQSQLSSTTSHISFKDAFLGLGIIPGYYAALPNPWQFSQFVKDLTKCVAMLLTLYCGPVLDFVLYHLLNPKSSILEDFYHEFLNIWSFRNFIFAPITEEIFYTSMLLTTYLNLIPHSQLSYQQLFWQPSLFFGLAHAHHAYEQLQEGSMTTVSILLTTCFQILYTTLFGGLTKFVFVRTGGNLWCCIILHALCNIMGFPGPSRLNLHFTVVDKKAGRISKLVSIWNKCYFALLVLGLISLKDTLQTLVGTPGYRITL
proCasp7 act – activates human procaspase-7, counter-screen for procaspase-3 activators. P55210. recombinant procaspase-7, Ac-DEVD-pNA absorbance 405 nm; D23A/D198A/D206A triple mutant, cannot self-cleave; scale: DMSO 0, 5 µM enzyme 100. activation, % at 8.5 µM. 330,000 tested, 0.093% active;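 active means percent activation above the screen-wide mean plus 3 SD, cut at about 25% in these data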
Target sequence (P55210 whole entry D23A/D198A/D206A): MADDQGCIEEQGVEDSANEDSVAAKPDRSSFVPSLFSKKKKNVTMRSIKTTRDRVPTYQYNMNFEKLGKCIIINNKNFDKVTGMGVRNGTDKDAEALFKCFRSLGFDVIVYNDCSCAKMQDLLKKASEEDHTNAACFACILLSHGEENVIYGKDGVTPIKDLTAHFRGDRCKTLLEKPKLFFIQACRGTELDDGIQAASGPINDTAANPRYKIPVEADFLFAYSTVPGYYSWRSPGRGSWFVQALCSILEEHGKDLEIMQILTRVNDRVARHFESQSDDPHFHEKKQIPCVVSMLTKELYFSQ
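signal = Epi-absorbance of released pNA at 405 nm, two timepoints | assay system = Uncleavable procaspase-7 mutant enzyme | reagent = Ac-DEVD-pNA substrate, 400 µM as added | times = 1 h enzyme–compound preincubation and 2 h substrate reaction, both 25 °C | benchmarks = low DMSO alone, high DMSO plus 5 µM PC-7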
GAA850 FXN act – frataxin GAA850 promoter activation; HEK293 lucGAA850 FXN promoter luciferase reporter, 24 h; percent of 10 µM SAHA response; activation, % at 6 µM; 360,000 tested, 0.56% active; AID 540364;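 active means activation above the average of all compounds screened plus 3 SD, cutoff fixed separately per campaign, cut at about 7.5% in these data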;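 further: 0% = DMSO wells and 100% = 10 µM SAHA wells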
proCasp3 act – activators of human procaspase-3. P42574. recombinant procaspase-3 D3A, Ac-DEVD-pNA absorbance 405 nm. activation, % at 8.5 µM. 330,000 tested, 0.11% active;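 active means activation above the mean of all tested compounds plus 3 SD, cut at about 21% in these data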;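 further: 0% = DMSO alone and 100% = DMSO wells spiked with extra 5 µM PC-3 D3A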
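Assay system – Procaspase-3 D3A mutant · Benchmarks – DMSO low control, extra-enzyme high control · Technique – 405 nm absorbance of p-nitroaniline, reads at 0 and 120 min · Doses – 8.5 µM nominal · Measure – % activation between DMSO and enzyme-spiked controls · Also added – Ac-DEVD-pNA chromogenic peptide substrate · Schedule – 1 h compound preincubation, 2 h substrate hydrolysis at 25 °C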
pCIP destab – compounds decreasing mouse p/CIP protein stability; decrease of EGFP signal, % at 10 µM; F442A p/CIP-EGFP cells, EGFP fluorescence, 16 h; 290,000 tested, 0.01% active; Q05BA5; AID 1984;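 active means EGFP signal decrease of at least 30% at 10 µM or well 3 SD below plate mean, unless failing retest; inactive means the rest, including hits failing retest or dose response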
Lipid droplet – hepatic lipid droplet formation modulation; AML12 mouse hepatocytes, oleate lipid droplets, BODIPY imaging; inhibition, % at 6.5 µM; 240,000 tested, 0.4% active;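 active means lipid droplet intensity inhibited by at least 50%, with more than 500 cells counted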
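Material – AML12 mouse liver cells · Also added – oleate loading, 100 µM · Compound dosing – 6.5 µM single-point dosing · Times – overnight treatment with compound plus oleate · Measured by – fluorescence imaging, 20x objective, two fields per well · Read-out – percent inhibition of filter-corrected integrated lipid droplet intensity per well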
GAA30 counter – GAA30 FXN promoter activation counter-screen; shares compounds with GAA850 FXN act; HEK293 lucGAA30 FXN promoter luciferase, 24 h; DMSO = 0%, 5 µM ipriflavone = 100%; activation, % at 6 µM; 1,900 tested, 66% active;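 active means mean activation above the mean of solvent-only control wells plus 3 SD, cut at about 22% in these data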;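 further: counterscreen of GAA850 promoter hits where activity marks nonselective or luminescence artifacts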
FXN GAA850 conf – GAA850 FXN promoter activation confirmation; HEK293 lucGAA850 FXN promoter luciferase reporter, 24 h; 100% = activation by SAHA; AID 588351; activation, % at 6 µM; shares compounds with GAA850 FXN act; 1,900 tested, 86% active;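 active means mean activation above a set limit taken from the primary screen, cut at about 8% in these data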;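 further: 0% = DMSO wells and 100% = 10 µM SAHA wells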
Starred values were filed as active, the others as inactive.

What do the screens show for `COC(=O)c1ccc(C(=S)NCC2(N(C)C)CCCCC2)cc1`?
Rce1 inh: inactive; proCasp7 act: 0.7; GAA850 FXN act: 0.6; proCasp3 act: 2.2; pCIP destab: -1.3; Lipid droplet: -7.8

How did CCOc1ccccc1CNC(=O)c1cc2oc3ccccc3c2n1C do in these assays?
Rce1 inh: inactive; proCasp7 act: 1.7; GAA850 FXN act: -5.2; proCasp3 act: 4.7; pCIP destab: -18.2; Lipid droplet: 15.7

How did N/C(=N\OC(=O)c1ccc2c(c1)OCO2)c1cccc([N+](=O)[O-])c1 do in these assays?
Rce1 inh: inactive; proCasp7 act: -0.5; GAA850 FXN act: 4.1; proCasp3 act: 0.9; pCIP destab: -14.2; Lipid droplet: 1.7

Results for Cc1nonc1C(=O)N/N=C/c1ccc(O)c(O)c1 ?
Rce1 inh: inactive; proCasp7 act: -2.6; GAA850 FXN act: 9.4*; proCasp3 act: -2.4; pCIP destab: -14.4; Lipid droplet: 2.6; GAA30 counter: 29.6*; FXN GAA850 conf: 8.4*

Results for O=C(CSC1=NCCN1)Nc1cccc([N+](=O)[O-])c1 ?
Rce1 inh: inactive; proCasp7 act: 3.1; GAA850 FXN act: 9.5*; proCasp3 act: -10.7; pCIP destab: 9.6; Lipid droplet: -10.1; GAA30 counter: 43.0*; FXN GAA850 conf: 22.3*

How did COc1ccc(N2C(=O)CC(N(CCc3ccc(OC)c(OC)c3)C(=S)Nc3ccccc3)C2=O)cc1 (centres undefined) do in these assays?
Rce1 inh: inactive; proCasp7 act: -12.6; GAA850 FXN act: 8.4*; proCasp3 act: -9.4; pCIP destab: -2.4; Lipid droplet: -17.9; GAA30 counter: 1.3; FXN GAA850 conf: 10.8*

Results for COc1ccccc1NC(=O)Cc1nnc(SCC(=O)Nc2ccccc2F)n1C ?
Rce1 inh: inactive; proCasp7 act: -5.7; GAA850 FXN act: 0.3; proCasp3 act: 0.5; pCIP destab: -4.2; Lipid droplet: 1.5

Results for COc1ccc(N2C(=S)N(C(=O)c3ccccc3)C(=Nc3ccccc3)C2=Nc2ccccc2)cc1 ?
Rce1 inh: inactive; proCasp7 act: -5.0; GAA850 FXN act: 5.8; proCasp3 act: -1.4

Results for O=c1c(O)c(-c2ccccc2)oc2ccccc12 ?
GAA850 FXN act: 8.7*; GAA30 counter: 54.8*; FXN GAA850 conf: 18.0*

What do the screens show for `CCN(C(=O)c1cnc(OC)cc1C(F)(F)F)c1ccc(Cl)cc1Cl`?
Rce1 inh: inactive; proCasp7 act: 4.1; GAA850 FXN act: -0.6; proCasp3 act: 0.4; pCIP destab: -36.2; Lipid droplet: -27.3

Results for N#Cc1c(N)nc(SCC(=O)NC2CCCCC2)c(C#N)c1-c1ccc(Cl)cc1 ?
Rce1 inh: inactive; proCasp7 act: -4.8; GAA850 FXN act: 0.7; proCasp3 act: -2.1; pCIP destab: -12.4

What do the screens show for `CCN(C[C@H]1N[C@@](CC)(C(=O)OC)[C@H]2C(=O)N(Cc3ccccc3)C(=O)[C@@H]12)S(=O)(=O)c1ccc(-c2ccccc2)cc1`?
proCasp7 act: 10.2; GAA850 FXN act: -1.4; proCasp3 act: -1.0

Results for Cc1nn2cc(-c3ncc(C(F)(F)F)cc3Cl)cnc2c1Br ?
Rce1 inh: inactive; proCasp7 act: 3.1; GAA850 FXN act: 10.0*; proCasp3 act: 0.8; pCIP destab: -5.4; Lipid droplet: 2.2; GAA30 counter: 54.1*; FXN GAA850 conf: 19.7*

Results for COc1ccc(OC)c(CC(=O)Nc2ccc3c(c2)c(=O)n(C)n3Cc2cccc(C(F)(F)F)c2)c1 ?
GAA850 FXN act: -2.0

Results for C[C@H]1CN([C@@H](C)CO)C(=O)c2cc(C#CCC3CCCC3)cnc2O[C@@H]1CN(C)C(=O)CC1CC1 ?
GAA850 FXN act: 1.7

How did O=S(=O)(c1cccc(Cn2nnc(-c3ccccc3)n2)c1)N1CCOCC1 do in these assays?
proCasp7 act: 0.2; GAA850 FXN act: -0.4; proCasp3 act: 5.3

Results for COc1cc(OC)nc(Nc2nc(C(N)CCc3ccccc3)cs2)n1 (centres undefined) ?
GAA850 FXN act: 9.0*; GAA30 counter: 21.1; FXN GAA850 conf: 17.0*

What do the screens show for `CN1C(=O)/C(=C\c2ccncc2)SC1=Nc1ccccc1`?
Rce1 inh: inactive; proCasp7 act: 3.7; GAA850 FXN act: 8.4*; proCasp3 act: -3.0; pCIP destab: 2.8; Lipid droplet: 15.0; GAA30 counter: -1.0; FXN GAA850 conf: 7.2

How did Oc1cccc2ccc(/C=C/c3cccs3)nc12 do in these assays?
Rce1 inh: inactive; proCasp7 act: -3.3; GAA850 FXN act: 11.2*; proCasp3 act: 10.9; pCIP destab: 9.5; Lipid droplet: 2.4; GAA30 counter: 35.2*; FXN GAA850 conf: 23.8*

What do the screens show for `CC(C)c1ccc(N(C(=O)c2ccco2)C(C(=O)NC2CCCC2)c2ccncc2)cc1` (centres undefined)?
Rce1 inh: inactive; proCasp7 act: -3.4; GAA850 FXN act: 10.3*; proCasp3 act: 7.7; pCIP destab: -4.2; Lipid droplet: -1.4; GAA30 counter: 106.2*; FXN GAA850 conf: 37.9*

What do the screens show for `O=C(NNC(=S)Nc1ccccc1)Nc1ccccc1`?
Rce1 inh: inactive; proCasp7 act: -22.8; GAA850 FXN act: 7.7*; proCasp3 act: -17.4; pCIP destab: -15.1; Lipid droplet: 19.5; GAA30 counter: 35.6*; FXN GAA850 conf: 11.3*

What do the screens show for `CCc1nc2ccc(C(=O)NCCC(C)C)cn2c1N(CCN(C)C)CC1CC1`?
GAA850 FXN act: -1.7

Results for N#Cc1ccc(Nc2nc(NCc3ccccc3)nc3ccsc23)cc1 ?
GAA850 FXN act: 9.5*; GAA30 counter: 32.8*; FXN GAA850 conf: 13.3*

What do the screens show for `CCOC(=O)C1(C)CCN1C(=O)c1cncc(Br)c1` (centres undefined)?
GAA850 FXN act: 2.0

What do the screens show for `Cc1cc(Cl)ccc1OCCCC(=O)N1CCCCC1`?
Rce1 inh: inactive; proCasp7 act: 1.4; GAA850 FXN act: 8.6*; proCasp3 act: 7.0; pCIP destab: 6.0; Lipid droplet: 1.8; GAA30 counter: 78.9*; FXN GAA850 conf: 30.5*

Source: PubChem BioAssay
